Results taken from ChEMBL document CHEMBL1126896, “Preparation and anti-HIV activity of O-acylated heparin and dermatan sulfate derivatives with low anticoagulant effect” (J Med Chem, 1993).

How the values were obtained:
MT4 [1] = test: Effective concentration to achieve 50% protection of MT-4 cells against the cytopathic effect of HIV-1; assay type: functional, cell-based
[2] = In vitro anticoagulant activity determined by clotting test of activated partial thromboplastin time (APTT) on a pool of human plasma; assay type: functional
Procedure, shortened: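 Activated partial thromboplastin time clotting test on pooled human plasma, run on an automatic coagulometer. Activities were calculated according to the European Pharmacopoeia.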

MT4 [3] = test: Effective concentration to achieve 50% protection of MT-4 cells against the cytopathic effect of HIV-2; assay type: functional, cell-based
MT4 [4] = test: Selectivity index for CC50 (cytotoxic concentration based on the reduction of the viability of mock-infected MT-4 cells) to that of EC50 against HIV-1; assay type: functional
Procedure, shortened: (§1)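 MT-4 cells at 3 × 10^5 cells/mL were infected with HIV-1 IIIB or HIV-2 ROD at 100 CCID50/mL, or mock-infected, alongside serial compound dilutions. Viability was read by MTT after 5 days at 37 °C. CC50 comes from mock-infected cells and EC50 from protection against cytopathicity. Index = CC50/EC50.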

HuT78 = test: Giant-cell formation between persistently HIV-1 infected HUT-78 cells and uninfected MOLT-4 cells; assay type: functional, cell-based
Procedure, shortened: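 MOLT-4 cells were co-cultured with an equal number of HUT-78 cells persistently infected with HIV-1 IIIB or HIV-2 ROD, with varying compound concentrations. Syncytia were counted by flow cytofluorography after 24 h. EC50 is the concentration giving 50% protection against giant-cell formation.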

MT4 [5] = test: Selectivity index for CC50 (cytotoxic concentration based on reduction of viability of mock-infected MT-4 cells) to that of EC50 against HIV-2; assay type: functional; procedure, shortened: as §1
[6] = Homo sapiens, MT4, read-out: EC50
[7] = Homo sapiens, HuT78, read-out: EC50

SMILES	EC50 (MT4 [1]; [6]) [µg/mL]	APTT [2] [IU mg-1]	EC50 (MT4 [3]; [6]) [µg/mL]	Selectivity index (MT4 [4])	EC50 (HuT78; [7]) [µg/mL]	Selectivity index (MT4 [5])	EC50 (MT4 [1]; mt4) [µg/mL]	EC50 (MT4 [3]; mt4) [µg/mL]	EC50 (HuT78; hut78) [µg/mL]
O=C([O-])/C=C(\COC(=O)c1ccccc1)OC1OC(COS(=O)(=O)[O-])C(OC2OC(C(=O)[O-])C(OC3OC(COS(=O)(=O)[O-])C(OC4OC(C(=O)[O-])C(OC5OC(COS(=O)(=O)[O-])C(O)C(OC(=O)c6ccccc6)C5NS(=O)(=O)[O-])C(OC(=O)c5ccccc5)C4OS(=O)(=O)[O-])C(OC(=O)c4ccccc4)C3NS(=O)(=O)[O-])C(OC(=O)c3ccccc3)C2OS(=O)(=O)[O-])C(OC(=O)c2ccccc2)C1NS(=O)(=O)[O-].[Na+].[Na+].[Na+].[Na+].[Na+].[Na+].[Na+].[Na+].[Na+].[Na+].[Na+] (configuration not stated)	0.1	8	0.2	>5000	3	>2500	–	–	–
CCCC(=O)OC/C(=C\C(=O)[O-])O[C@H]1O[C@H](COS(=O)(=O)[O-])[C@@H](O[C@@H]2O[C@@H](C(=O)[O-])[C@@H](O[C@H]3O[C@H](COS(=O)(=O)[O-])[C@@H](O[C@@H]4O[C@@H](C(=O)[O-])[C@@H](O[C@H]5O[C@H](CS(=O)(=O)[O-])[C@@H](O)[C@H](OC(=O)CCC)[C@H]5NS(=O)(=O)[O-])[C@H](OC(=O)CCC)[C@H]4OS(=O)(=O)[O-])[C@H](OC(=O)CCC)[C@H]3NS(=O)(=O)[O-])[C@H](OC(=O)CCC)[C@H]2OS(=O)(=O)[O-])[C@H](OC(=O)CCC)[C@H]1NS(=O)(=O)[O-].[Na+].[Na+].[Na+].[Na+].[Na+].[Na+].[Na+].[Na+].[Na+].[Na+].[Na+] (stereo in doubt; 3e)	–	11	–	1357	–	1261	0.26	0.28	1.5
CCCCOC(=O)/C=C(\COC(=O)CCC)OC1OC(COS(=O)(=O)[O-])C(OC2OC(C(=O)OCCCC)C(OC3OC(COS(=O)(=O)[O-])C(OC4OC(C(=O)OCCCC)C(OC5OC(COS(=O)(=O)[O-])C(O)C(OC(=O)CCC)C5NC(C)=O)C(OC(=O)CCC)C4OS(=O)(=O)[O-])C(OC(=O)CCC)C3NC(C)=O)C(OC(=O)CCC)C2OS(=O)(=O)[O-])C(OC(=O)CCC)C1NC(C)=O.[Na+].[Na+].[Na+].[Na+].[Na+] (configuration not stated)	2.3	1.3	2.6	>217	15	>192	–	–	15
CCCC(=O)OC/C(=C\C(=O)[O-])O[C@H]1O[C@H](COS(=O)(=O)[O-])[C@@H](O[C@@H]2O[C@@H](C(=O)[O-])[C@@H](O[C@H]3O[C@H](COS(=O)(=O)[O-])[C@@H](O[C@@H]4O[C@@H](C(=O)[O-])[C@@H](O[C@H]5O[C@H](CS(=O)(=O)[O-])[C@@H](O)[C@H](OC(=O)CCC)[C@H]5NS(=O)(=O)[O-])[C@H](OC(=O)CCC)[C@H]4OS(=O)(=O)[O-])[C@H](OC(=O)CCC)[C@H]3NS(=O)(=O)[O-])[C@H](OC(=O)CCC)[C@H]2OS(=O)(=O)[O-])[C@H](OC(=O)CCC)[C@H]1NS(=O)(=O)[O-].[Na+].[Na+].[Na+].[Na+].[Na+].[Na+].[Na+].[Na+].[Na+].[Na+].[Na+] (stereo in doubt; 4h)	–	9.7	–	>1786	–	>2174	0.28	0.23	7.5
CCCC(=O)OC/C(=C\C(=O)[O-])O[C@H]1O[C@H](COS(=O)(=O)[O-])[C@@H](O[C@@H]2O[C@@H](C(=O)[O-])[C@@H](O[C@H]3O[C@H](COS(=O)(=O)[O-])[C@@H](O[C@@H]4O[C@@H](C(=O)[O-])[C@@H](O[C@H]5O[C@H](CS(=O)(=O)[O-])[C@@H](O)[C@H](OC(=O)CCC)[C@H]5NS(=O)(=O)[O-])[C@H](OC(=O)CCC)[C@H]4OS(=O)(=O)[O-])[C@H](OC(=O)CCC)[C@H]3NS(=O)(=O)[O-])[C@H](OC(=O)CCC)[C@H]2OS(=O)(=O)[O-])[C@H](OC(=O)CCC)[C@H]1NS(=O)(=O)[O-].[Na+].[Na+].[Na+].[Na+].[Na+].[Na+].[Na+].[Na+].[Na+].[Na+].[Na+] (stereo in doubt; 4f)	–	6.1	–	>1136	–	>1667	0.44	0.3	1.3
CCCCCC(=O)OC/C(=C\C(=O)[O-])OC1OC(COS(=O)(=O)[O-])C(OC2OC(C(=O)[O-])C(OC3OC(COS(=O)(=O)[O-])C(OC4OC(C(=O)[O-])C(OC5OC(CS(=O)(=O)[O-])C(O)C(OC(=O)CCCCC)C5NS(=O)(=O)[O-])C(OC(=O)CCCCC)C4OS(=O)(=O)[O-])C(OC(=O)CCCCC)C3NS(=O)(=O)[O-])C(OC(=O)CCCCC)C2OS(=O)(=O)[O-])C(OC(=O)CCCCC)C1NS(=O)(=O)[O-].[Na+].[Na+].[Na+].[Na+].[Na+].[Na+].[Na+].[Na+].[Na+].[Na+].[Na+] (stereo in doubt; 2e)	–	7	–	>1613	–	>294	0.31	1.71	2.9
CCCC(=O)O[C@@H]1[C@@H](OC(C)=O)[C@H](O[C@H]2[C@@H](OS(=O)(=O)[O-])[C@@H](NS(=O)(=O)[O-])[C@@H](O[C@@H]3C(C(=O)[O-])O[C@@H](O[C@H]4[C@H](OC(=O)CCC)[C@@H](CO)O[C@@H]4COS(=O)(=O)[O-])[C@H](OS(=O)(=O)[O-])[C@H]3OC(=O)CCC)O[C@@H]2COS(=O)(=O)[O-])O[C@H](C(=O)[O-])[C@H]1O[C@H]1O[C@H](COS(=O)(=O)[O-])[C@@H](O[C@@H]2O[C@@H](C(=O)[O-])[C@@H](O)[C@H](OC(=O)CCC)[C@H]2OC(C)=O)[C@H](OC(=O)CCC)[C@H]1NC(C)=O.[Na+].[Na+].[Na+].[Na+].[Na+].[Na+].[Na+].[Na+].[Na+] (some centres not stated)	0.53	11	0.24	89	15.4	15.4	–	–	–
CC(=O)N[C@H]1[C@@H](O[C@H]2[C@H](OC(C)=O)[C@@H](OC(C)=O)[C@H](O[C@H]3[C@@H](OS(=O)(=O)[O-])[C@@H](NS(=O)(=O)[O-])[C@@H](O[C@@H]4C(C(=O)[O-])O[C@@H](O[C@H]5[C@H](OC(C)=O)[C@@H](CO)O[C@@H]5COS(=O)(=O)[O-])[C@H](OS(=O)(=O)[O-])[C@H]4OC(C)=O)O[C@@H]3COS(=O)(=O)[O-])O[C@@H]2C(=O)[O-])O[C@H](COS(=O)(=O)[O-])[C@@H](O[C@@H]2O[C@@H](C(=O)[O-])[C@@H](O)[C@H](OC(C)=O)[C@H]2OC(C)=O)[C@@H]1OC(C)=O.[Na+].[Na+].[Na+].[Na+].[Na+].[Na+].[Na+].[Na+].[Na+] (some centres not stated)	6.5	26	0.46	76	6.4	1087	–	–	–
CCCC(=O)OC/C(=C\C(=O)[O-])O[C@H]1O[C@H](COS(=O)(=O)[O-])[C@@H](O[C@@H]2O[C@@H](C(=O)[O-])[C@@H](O[C@H]3O[C@H](COS(=O)(=O)[O-])[C@@H](O[C@@H]4O[C@@H](C(=O)[O-])[C@@H](O[C@H]5O[C@H](CS(=O)(=O)[O-])[C@@H](O)[C@H](OC(=O)CCC)[C@H]5NS(=O)(=O)[O-])[C@H](OC(=O)CCC)[C@H]4OS(=O)(=O)[O-])[C@H](OC(=O)CCC)[C@H]3NS(=O)(=O)[O-])[C@H](OC(=O)CCC)[C@H]2OS(=O)(=O)[O-])[C@H](OC(=O)CCC)[C@H]1NS(=O)(=O)[O-].[Na+].[Na+].[Na+].[Na+].[Na+].[Na+].[Na+].[Na+].[Na+].[Na+].[Na+] (stereo in doubt; 4i)	–	16.8	–	>1852	–	>2941	0.27	0.16	2.1
CCCCCC(=O)O[C@@H]1[C@@H](OC(C)=O)[C@H](O[C@H]2[C@H](OS(=O)(=O)[O-])[C@@H](NS(=O)(=O)[O-])[C@@H](O[C@H]3[C@H](OC(=O)CCCCC)[C@@H](OS(=O)(=O)[O-])[C@H](O[C@H]4[C@H](OC(=O)CCCCC)[C@@H](CO)O[C@@H]4COS(=O)(=O)[O-])O[C@H]3C(=O)[O-])O[C@@H]2COS(=O)(=O)[O-])O[C@H](C(=O)[O-])[C@H]1O[C@H]1O[C@H](COS(=O)(=O)[O-])[C@@H](O[C@@H]2O[C@@H](C(=O)[O-])[C@@H](O)[C@H](OC(=O)CCCCC)[C@H]2OC(C)=O)[C@H](OC(=O)CCCCC)[C@H]1NC(C)=O.[Na+].[Na+].[Na+].[Na+].[Na+].[Na+].[Na+].[Na+].[Na+]	> 100	4	5.4	<1	8.9	9	–	–	–
CCCC(=O)OC/C(=C\C(=O)[O-])O[C@H]1O[C@H](COS(=O)(=O)[O-])[C@@H](O[C@@H]2O[C@@H](C(=O)[O-])[C@@H](O[C@H]3O[C@H](COS(=O)(=O)[O-])[C@@H](O[C@@H]4O[C@@H](C(=O)[O-])[C@@H](O[C@H]5O[C@H](CS(=O)(=O)[O-])[C@@H](O)[C@H](OC(=O)CCC)[C@H]5NS(=O)(=O)[O-])[C@H](OC(=O)CCC)[C@H]4OS(=O)(=O)[O-])[C@H](OC(=O)CCC)[C@H]3NS(=O)(=O)[O-])[C@H](OC(=O)CCC)[C@H]2OS(=O)(=O)[O-])[C@H](OC(=O)CCC)[C@H]1NS(=O)(=O)[O-].[Na+].[Na+].[Na+].[Na+].[Na+].[Na+].[Na+].[Na+].[Na+].[Na+].[Na+] (stereo in doubt; 4c)	–	2.7	–	80	–	40000	5	0.01	57.5
